Data on 13 compounds can be found in ChEMBL document CHEMBL1926588, “Sulfur and selenium derivatives of quinazoline and pyrido[2,3-d]pyrimidine: synthesis and study of their potential cytotoxic activity in vitro” (Eur J Med Chem, 2012).

The test system of data set [1] is HT-29. In words: Cytotoxicity against human HT-29 cells after 72 hrs by MTT assay. It counts as functional. The settings on record: HT-29, 72 h; for CC50: read-out: LC50 (the source's name). The procedure, abridged: (§1)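 MTT read-out after 72 h exposure at 37 °C in humidified 5% CO2, with five concentrations between 0.01 and 100. GI50 is 50% growth reduction versus untreated controls, TGI is complete growth inhibition, and LC50 is the concentration killing 50% of cells. Minimum three independent experiments.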
For orientation: Formazan colour is commonly taken as a measure of viable cells.

Data set [2] deals with MCF7. In words: Cytotoxicity against human MCF7 cells after 72 hrs by MTT assay. In kind it is functional. The settings on record: MCF7, 72 h. Summed up:
as §1

Data set [3] deals with CCRF-CEM. In words: Cytotoxicity against human CCRF-CEM cells after 72 hrs by MTT assay. The settings on record: for CC50: read-out: LC50 (the source's name). It counts as functional. The procedure, abridged: as §1
A short description of data set [4]: Cytotoxicity against human 184B5 cells after 72 hrs by MTT assay. It counts as cell-based. The settings on record: for GI50 at 72 h: 184B5 cells; for LC50 / TGI: 184b5, 72 h. The procedure, abridged:
as §1

Data set [5] can be described thus: Cytotoxicity against human HTB-54 cells after 72 hrs by MTT assay. In kind it is functional. The settings on record: HTB-54, 72 h; for CC50: read-out: LC50 (the source's name). Summed up:
as §1

The nature of data set [6]: Cytotoxicity against human BEAS2B cells after 72 hrs by MTT assay. It counts as cell-based, BEAS-2B. The settings on record: for GI50 at 72 h: BEAS2B cells; for LC50 / TGI: beas-2b, 72 h. The procedure, abridged:
as §1

Molecules are shown by their SMILES.

As to `CCCCCSc1nc(NCc2ccc([Se]C)cc2)c2ccccc2n1`, the GI50 (usually the concentration giving 50% growth inhibition) is 14.4 µM in data set [1], 13 µM in data set [2], more than 100 µM in data set [3] and 19.8 µM in data set [5]. Moreover, the TGI (usually the concentration at which net growth stops) is more than 100 µM in data set [1]; 75.2 µM in data set [2]; more than 100 µM in data set [3]; more than 100 µM in data set [4]; 50 µM in data set [5]; more than 100 µM in data set [6]. For the same compound, the CC50 is more than 100 µM in data set [1], more than 100 µM in data set [3] and 80.2 µM in data set [5]. Also, the median lethal concentration (LC50) in data set [2], in data set [4] and in data set [6] was more than 100 µM each time. Further, the results for the GI50 at 72 h in data set [4] and in data set [6] were 73 µM and 31.2 µM, respectively.

As for `CCCCC[Se]c1nc(N)c2ccccc2n1`, the 50% growth inhibitory concentration (GI50) in data set [1] was 40.3 µM; in data set [2], 28.6 µM; in data set [3], 34.8 µM; in data set [5] it was 34.6 µM. Further, the TGI in data set [1] was more than 100 µM; in data set [2] it was 59.5 µM; in data set [3] it was 68 µM; in data set [4], 43.6 µM; in data set [5], 84 µM; in data set [6], more than 100 µM. The CC50 in data set [1], in data set [3] and in data set [5] was more than 100 µM in each case. Also, the 50% lethal concentration (LC50) (commonly the concentration lethal to half of the exposed cells or organisms) in data set [2] was 90.4 µM; in data set [4], 71.85 µM; in data set [6], more than 100 µM. Besides, the GI50 at 72 h in data set [4] is 15.3 µM; in data set [6], 52.2 µM.

Consider `Sc1nc(NCc2ccccc2)c2ccccc2n1`, for which the GI50 was 10.1 µM in data set [1], 27.2 µM in data set [2], 82.4 µM in data set [3] and 15.2 µM in data set [5]. Besides, the concentration for total growth inhibition (TGI) in data set [1] is 63.5 µM; in data set [2], more than 100 µM; in data set [3], more than 100 µM; in data set [4] it was more than 100 µM; in data set [5], more than 100 µM; in data set [6] it was more than 100 µM. Also, the CC50 in data set [1], in data set [3] and in data set [5] was more than 100 µM each time. Besides, the LC50 in data set [2], in data set [4] and in data set [6] was more than 100 µM throughout. Also, the GI50 at 72 h in data set [4] is 49.6 µM; in data set [6], 66.3 µM.

Take `Nc1nc([SeH])nc2ccccc12`: the GI50 was determined as 52.2 µM in data set [1], 0.15 µM in data set [2], 25.7 µM in data set [3] and 0.04 µM in data set [5]. Also, the TGI is more than 100 µM in data set [1]; more than 100 µM in data set [2]; 52.4 µM in data set [3]; 36.65 µM in data set [4]; 3.63 µM in data set [5]; more than 100 µM in data set [6]. Besides, the CC50 was more than 100 µM in data set [1], 79.1 µM in data set [3] and more than 100 µM in data set [5]. Moreover, the median lethal concentration (LC50) was more than 100 µM in data set [2], 80.37 µM in data set [4] and more than 100 µM in data set [6]. The GI50 at 72 h in data set [4] was 0.69 µM; in data set [6], 0.08 µM.

For the compound `[SeH]c1nc(NCc2ccccc2)c2cccnc2n1`, the concentration for 50% growth inhibition (GI50) in data set [1] was 6.35 µM; in data set [2] it was 0.03 µM; in data set [3], 30.5 µM; in data set [5], more than 100 µM. Besides, the TGI was 33.1 µM in data set [1]; more than 100 µM in data set [2]; 68.9 µM in data set [3]; 9.13 µM in data set [4]; more than 100 µM in data set [5]; more than 100 µM in data set [6]. Besides, the CC50 in data set [1], in data set [3] and in data set [5] was more than 100 µM throughout. Moreover, the LC50 in data set [2], in data set [4] and in data set [6] was more than 100 µM each time. The 50% growth inhibitory concentration (GI50) at 72 h in data set [4] turned out to be 3.7 µM; in data set [6] it was 8.4 µM.

Take `CCCCC[Se]c1nc([Se]CCCCC)c2ccccc2n1`: the GI50 in data set [1] was more than 100 µM; in data set [2], 38.4 µM; in data set [3] it was 65.7 µM; in data set [5] it was more than 100 µM. In addition, the total growth inhibition concentration (TGI) is more than 100 µM in data set [1]; 95.1 µM in data set [2]; more than 100 µM in data set [3]; more than 100 µM in data set [4]; more than 100 µM in data set [5]; more than 100 µM in data set [6]. Moreover, the CC50 in data set [1], in data set [3] and in data set [5] was more than 100 µM throughout. Besides, the LC50 in data set [2], in data set [4] and in data set [6] was more than 100 µM each time. Also, the GI50 at 72 h was 71.3 µM in data set [4] and more than 100 µM in data set [6].

For `CCCCC[Se]c1nc(N)c2cccnc2n1`, the GI50 was found to be 5.91 µM in data set [1], 22.7 µM in data set [2], 12.9 µM in data set [3] and 8.78 µM in data set [5]. Besides, the TGI stood at 20 µM in data set [1]; 53.8 µM in data set [2]; 42.8 µM in data set [3]; 40.23 µM in data set [4]; 51 µM in data set [5]; 44.89 µM in data set [6]. Also, the figures for the CC50 in data set [1], in data set [3] and in data set [5] were 62.1 µM, 72.6 µM and 98.5 µM, respectively. Moreover, the results for the 50% lethal concentration (LC50) in data set [2], in data set [4] and in data set [6] were 85 µM, 70.14 µM and 73.48 µM, respectively. In addition, the concentration for 50% growth inhibition (GI50) at 72 h in data set [4] came out at 10.3 µM; in data set [6], 16.3 µM.

As for `CSc1ccc(CNc2nc([SeH])nc3ccccc23)cc1`, the 50% growth inhibitory concentration (GI50) in data set [1] worked out at 42.9 µM; in data set [2] it was 48.1 µM; in data set [3] it was 71.9 µM; in data set [5], 45.5 µM. The total growth inhibition concentration (TGI) in data set [1] is more than 100 µM; in data set [2], more than 100 µM; in data set [3], more than 100 µM; in data set [4], 86.27 µM; in data set [5] it was more than 100 µM; in data set [6], 58.21 µM. Moreover, the CC50 in data set [1], in data set [3] and in data set [5] was more than 100 µM throughout. Moreover, the LC50 in data set [2], in data set [4] and in data set [6] was more than 100 µM each time. Further, the GI50 at 72 h in data set [4] was found to be 6.84 µM; in data set [6], 0.41 µM.

Turning to `CSc1ccc(CNc2nc(SC)nc3ccccc23)cc1`, the GI50 in data set [1] was 34.7 µM; in data set [2], 47.3 µM; in data set [3], more than 100 µM; in data set [5] it was 7.22 µM. Moreover, the TGI in data set [1] was more than 100 µM; in data set [2] it was more than 100 µM; in data set [3] it was more than 100 µM; in data set [4], more than 100 µM; in data set [5], 44.5 µM; in data set [6], 59.11 µM. Further, the results for the CC50 in data set [1], in data set [3] and in data set [5] were more than 100 µM, more than 100 µM and 89.1 µM, respectively. Besides, the LC50 in data set [2] was more than 100 µM; in data set [4], more than 100 µM; in data set [6], 95.93 µM. Further, the 50% growth inhibitory concentration (GI50) at 72 h in data set [4] turned out to be 22 µM; in data set [6], 22.7 µM.

Consider `[Se]=C=NCc1ccccc1` [BENZYLISOSELENOCYANATE], for which the GI50 in data set [1] was found to be 21 µM; in data set [2] it was 27.9 µM; in data set [3] it was 28.7 µM; in data set [5], 5.98 µM. For the same compound, the TGI was 44.5 µM in data set [1]; 61.7 µM in data set [2]; 57.7 µM in data set [3]; 45.15 µM in data set [4]; 33.4 µM in data set [5]; 32.75 µM in data set [6]. In addition, the CC50 in data set [1] was determined as 68.1 µM; in data set [3], 86.7 µM; in data set [5] it was 66.1 µM. For the same compound, the median lethal concentration (LC50) in data set [2] is 95.5 µM; in data set [4] it was 74.86 µM; in data set [6], 69.59 µM. Moreover, the concentration for 50% growth inhibition (GI50) at 72 h in data set [4] came out at 15.5 µM; in data set [6], 4.1 µM.

For `CSc1nc(NCc2ccc([Se]C)cc2)c2ccccc2n1`, the concentration for 50% growth inhibition (GI50) in data set [1] is more than 100 µM; in data set [2], 36.4 µM; in data set [3] it was 63.3 µM; in data set [5] it was 57 µM. The TGI in data set [1], in data set [2], in data set [3], in data set [4], in data set [5] and in data set [6] was more than 100 µM each time. For the same compound, the CC50 in data set [1], in data set [3] and in data set [5] was more than 100 µM throughout. The median lethal concentration (LC50) in data set [2], in data set [4] and in data set [6] was more than 100 µM throughout. The GI50 at 72 h in data set [4] was determined as 70.3 µM; in data set [6], 73.5 µM.

As for `COc1cc([C@@H]2c3cc4c(cc3[C@@H](O[C@@H]3O[C@@H]5CO[C@@H](C)O[C@H]5[C@H](O)[C@H]3O)[C@H]3COC(=O)[C@H]23)OCO4)cc(OC)c1O` [ETOPOSIDE], in data set [1], the concentration for total growth inhibition (TGI) was more than 100 µM and the CC50 was more than 100 µM. In data set [2], the TGI was more than 100 µM. Besides, in data set [3], it took 12.6 µM to inhibit growth by half (GI50), total growth inhibition (TGI) required 50.1 µM and the CC50 was more than 100 µM.

In the case of `[SeH]c1nc([SeH])c2cccnc2n1`, in data set [2], the 50% growth inhibitory concentration (GI50) came to 9.83 µM, the LC50 was determined as 82.7 µM and the concentration for total growth inhibition (TGI) turned out to be 46.1 µM. Further, in data set [4], the GI50 at 72 h came to 0.71 µM, the LC50 was 67.5 µM and the TGI stood at 8.26 µM. For the same compound, in data set [5], growth was halved (GI50) at 4.03 µM, the TGI came out at 7.93 µM and the CC50 amounted to 68.4 µM.
